Test results as given in ChEMBL document CHEMBL5042523, “Novel Macrocyclic Peptidomimetics Targeting the Polo-Box Domain of Polo-Like Kinase 1” (J Med Chem, 2022).
Activity calls are given as the source filed them. No cut-off for these calls is given here. Where a SMILES comes first, the peptide text is derived from it. [ ]: non-standard residue; d: D form. pT = C[C@@H](OP(=O)(O)O)[C@H](N)C(=O)O

Key:
[1] = biological target: Serine/threonine-protein kinase PLK2 (Homo sapiens) (UniProt Q9NYY3); assay: Binding affinity to PlK2-PBD (unknown origin) using 5-carboxyfluorescein-Ahx-GPMQTS-pT-PKNG as substrate measured after 30 min by fluorescence polarization assay
How it was run: (§1)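 Competitive fluorescence polarization. E. coli-purified PBD used at its EC85 with 10 nM (final) 5-carboxyfluorescein-labelled phosphopeptide: GPMQTS-pT-PKNG probe for Plk2, GPLATS-pT-PKNG probe for Plk3. Buffer was 10 mM Tris-Cl pH 8.0, 1 mM EDTA, 50 mM NaCl, 0.01% NP-40, with test peptide over a concentration range. Polarization read 30 min after mixing. Three independent experiments.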

[2] = biological target: Serine/threonine-protein kinase PLK3 (Homo sapiens) (UniProt Q9H4B4); assay: Binding affinity to PlK3-PBD (unknown origin) using 5-carboxyfluorescein-Ahx-GPLATS-pT-PKNG as substrate measured after 30 min by fluorescence polarization assay; how it was run: as §1
HeLa = assay: Antiproliferative activity against human HeLa cell assessed as viable cells measured after 2 days by MTS assay; type: functional, cell-based; settings: time 2.0 day
How it was run: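 HeLa cells, asynchronously growing, seeded at 2000 cells/100 μL in triplicate. Compound added for 24 h, then medium replaced and compound given for another 24 h (48 h continuous). MTS reagent added for 1–4 h at 37 °C, 5% CO2. Absorbance read at 490 nm. Three independent experiments, mean relative signal with s.d.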

[3] = Drug uptake in Wistar rat administered iv measured after 5 to 30 mins by PET imaging analysis; type: ADME, organism-based; settings: in vivo, time 5-30 min

Serine/threonine-protein kinase PLK3 (Homo sapiens), sequence (Q9H4B4 whole entry, looked up): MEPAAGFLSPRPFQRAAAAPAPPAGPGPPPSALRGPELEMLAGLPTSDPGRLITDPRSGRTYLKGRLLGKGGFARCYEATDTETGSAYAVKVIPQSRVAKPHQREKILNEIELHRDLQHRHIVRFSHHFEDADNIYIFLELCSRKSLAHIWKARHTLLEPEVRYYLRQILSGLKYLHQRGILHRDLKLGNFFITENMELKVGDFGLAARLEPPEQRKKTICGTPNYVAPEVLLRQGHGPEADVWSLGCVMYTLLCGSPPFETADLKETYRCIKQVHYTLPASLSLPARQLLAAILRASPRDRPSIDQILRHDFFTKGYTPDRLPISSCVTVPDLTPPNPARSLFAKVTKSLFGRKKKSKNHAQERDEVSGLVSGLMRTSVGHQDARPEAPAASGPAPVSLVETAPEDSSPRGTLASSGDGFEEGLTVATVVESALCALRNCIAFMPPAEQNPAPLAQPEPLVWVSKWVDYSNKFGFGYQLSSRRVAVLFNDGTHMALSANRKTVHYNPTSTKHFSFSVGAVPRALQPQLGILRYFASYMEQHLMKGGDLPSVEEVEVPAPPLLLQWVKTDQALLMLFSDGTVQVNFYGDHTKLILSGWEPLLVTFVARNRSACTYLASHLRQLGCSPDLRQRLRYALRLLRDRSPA
Serine/threonine-protein kinase PLK2 (Homo sapiens), sequence (Q9NYY3 whole entry, looked up): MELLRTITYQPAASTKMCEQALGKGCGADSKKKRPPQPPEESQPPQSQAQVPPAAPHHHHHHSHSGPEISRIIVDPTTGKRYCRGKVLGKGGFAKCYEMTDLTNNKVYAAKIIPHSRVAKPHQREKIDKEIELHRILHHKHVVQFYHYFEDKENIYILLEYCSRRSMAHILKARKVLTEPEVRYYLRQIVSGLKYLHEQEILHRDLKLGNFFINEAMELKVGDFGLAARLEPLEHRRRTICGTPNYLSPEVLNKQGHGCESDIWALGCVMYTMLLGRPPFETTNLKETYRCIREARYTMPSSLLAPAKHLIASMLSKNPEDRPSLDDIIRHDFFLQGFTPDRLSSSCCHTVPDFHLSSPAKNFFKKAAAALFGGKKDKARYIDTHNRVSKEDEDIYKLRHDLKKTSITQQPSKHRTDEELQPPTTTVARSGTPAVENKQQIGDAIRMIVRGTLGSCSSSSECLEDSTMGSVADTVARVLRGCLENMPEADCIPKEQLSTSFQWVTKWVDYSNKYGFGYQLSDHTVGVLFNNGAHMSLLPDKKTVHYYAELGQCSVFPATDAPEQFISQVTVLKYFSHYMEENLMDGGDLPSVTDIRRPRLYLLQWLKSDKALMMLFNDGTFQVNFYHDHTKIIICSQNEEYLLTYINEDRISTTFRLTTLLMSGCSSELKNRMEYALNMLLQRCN

| Activity [1] | Activity [2] | Drug uptake [3] | SMILES | Activity (HeLa) |
| --- | --- | --- | --- | --- |
| inactive | inactive |  | COC(=O)[C@H](CC(C)C)NC(=O)[C@@H]1CC[C@H]2OCCNC(=O)CC[C@H](NC(=O)c3cc(OCC(C)C)cc(OCC(C)C)c3)C(=O)N[C@@H](CO)C(=O)N[C@@H]([C@@H](C)OP(=O)(O)O)C(=O)N21 | Active |
|  |  | Not Active | COC(=O)[C@H](CC(C)C)NC(=O)[C@@H]1CCCN1C(=O)[C@@H](NC(=O)[C@H](CO)NC(=O)[C@H](CCC(N)=O)NC(=O)[C@H](CCSC)NC(=O)[C@@H]1CCCN1)[C@@H](C)OP(=O)(O)O (H-PMQS[pT]PL-OMe) |  |
